Published values pooled from the literature.
Target: Tyrosine-protein kinase ITK/TSK (ITK, Homo sapiens, UniProt Q08881)
Residues used in one study (Q08881 1-620): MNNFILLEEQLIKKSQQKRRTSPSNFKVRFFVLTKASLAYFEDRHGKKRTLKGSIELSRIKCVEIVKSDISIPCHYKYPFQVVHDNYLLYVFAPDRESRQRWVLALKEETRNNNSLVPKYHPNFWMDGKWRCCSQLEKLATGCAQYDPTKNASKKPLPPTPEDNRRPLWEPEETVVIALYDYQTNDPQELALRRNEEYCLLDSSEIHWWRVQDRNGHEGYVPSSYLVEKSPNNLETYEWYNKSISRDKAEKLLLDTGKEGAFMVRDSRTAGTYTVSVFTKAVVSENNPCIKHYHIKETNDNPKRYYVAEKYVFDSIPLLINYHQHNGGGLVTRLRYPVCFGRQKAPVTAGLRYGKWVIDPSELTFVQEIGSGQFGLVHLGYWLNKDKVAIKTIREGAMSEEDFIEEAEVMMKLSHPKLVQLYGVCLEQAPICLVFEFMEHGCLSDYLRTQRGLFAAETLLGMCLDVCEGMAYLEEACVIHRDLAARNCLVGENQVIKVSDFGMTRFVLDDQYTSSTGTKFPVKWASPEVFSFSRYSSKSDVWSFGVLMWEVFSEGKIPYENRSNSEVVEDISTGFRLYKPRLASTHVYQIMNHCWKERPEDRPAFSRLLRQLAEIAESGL

Structure (SMILES)	test	setting	remaining binding
COc1ccc2c(c1)O[C@H](c1ccc(OC)c(OC)c1)C[C@@H]2NC(=O)C1(c2ccc3c(c2)OC(F)(F)O3)CC1	cell-free assay, competition with immobilised ligand	1 µM	100%
c1cncc(-c2cccc(Nc3nccc(NC4CCCCC4)n3)c2)c1	binding, competition with immobilised ligand	10 µM	80%
CC1CCCN1c1nccc(-c2cnn3ncccc23)n1 (centres unmarked)	binding	1 µM	100%
CC(=O)C1=C(C)N(c2cccc(C(F)(F)F)c2)C(=O)N[C@@H]1c1ccc(C#N)nc1	cell-free assay, competition with immobilised ligand	1 µM	90.4%
O=C(c1ccc(Nc2ncc(Cl)c(-c3ccc(Cl)s3)n2)cc1)N1CCC(N2CCCC2)CC1	binding, competition with immobilised ligand	1 µM	29%
CN(C)c1nccc(-c2cnc3ncccn23)n1	binding	1 µM	88%
O=C(c1ccc(Nc2nccc(-c3cc4ccccc4s3)n2)cc1)N1CCC(N2CCCC2)CC1	binding, competition with immobilised ligand	1 µM	96%
CCN1CCN(Cc2ccc(C(=O)Nc3ccc(C)c(Oc4ccc5c(c4)CC(=O)N5)c3)cc2C(F)(F)F)CC1	binding, competition with immobilised ligand	1 µM	72%
O=C(O)[C@H]1[C@H](Cn2nnc3ccccc3c2=O)CC[C@@H]1C(=O)c1ccc(OCCC2CCOCC2)cc1	cell-free assay, competition with immobilised ligand	1 µM	100%
O=C(Nc1c[nH]nc1C(=O)NC1CCNCC1)c1cc(F)cc(F)c1	binding, competition with immobilised ligand	1 µM	100%
C[C@H](c1ccnc(Nc2nc3ccc(-c4cc(N(C)C)ncn4)cc3[nH]2)c1)N1CCN(C(=O)CC(F)(F)F)CC1	cell-free assay, competition with immobilised ligand	0.1 µM	100%
COc1ncc2cc3ccccc3nc2c1C#N	cell-free assay, competition with immobilised ligand	5 µM	97%
Cc1cnn2ncc(-c3ccnc(N(C)C)n3)c2c1	binding	1 µM	100%
CNC(=O)[C@@H]1CC[C@@H](n2c(-c3ccc4cnccc4c3)nc3ccc(C(=O)NCc4cccc(C(N)=O)c4)cc32)C1	binding, competition with immobilised ligand	1 µM	99%
C[C@H]1CCN(c2nccc(-c3cnn4ncccc34)n2)C1	binding	1 µM	93%
Cc1c(NC(=O)c2cc(C(N)=O)nc3cc(F)ccc23)c(C(F)(F)F)nn1Cc1ccc(C#N)cc1	cell-free assay, competition with immobilised ligand	1 µM	78%
CN(C)c1ncc(F)c(-c2cnn3ncccc23)n1	binding	1 µM	100%
O=C(NCCCN1CCOCC1)c1ccc(Nc2nccc(-c3cc4ccccc4s3)n2)cc1	binding, competition with immobilised ligand	1 µM	100%
N[C@H]1CCN(c2nccc(-c3cnn4ncccc34)n2)C1	binding	1 µM	100%
CCC(=O)N[C@@H]1CC[C@H](C(=O)N(C)c2ccc(-c3nc4ccccc4o3)cc2)C1	cell-free assay, competition with immobilised ligand	1 µM	100%
